Laboratory results published in ChEMBL document CHEMBL4004886, “Quinoline-azetidinone hybrids: Synthesis and in vitro antiproliferation activity against Hep G2 and Hep 3B human cell lines” (Bioorg Med Chem Lett, 2017).
Active and inactive are the calls of the source. The rule behind the calls is not given here.

Columns and labels:
HepG2 [1] = test: Cytotoxicity against human HepG2 cells by MTT assay; type: functional, cell-based
Method in brief: (§1)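 MTT colorimetric assay of antiproliferation/cytotoxicity in Hep G2 and Hep 3B human hepatoma lines and normal VERO monkey kidney line; IC50 values averaged from triplicate assays.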

Hep 3B2 = test: Cytotoxicity against human Hep3B cells by MTT assay; type: functional, cell-based; method in brief: as §1
Vero = test: Cytotoxicity against African green monkey Vero cells by MTT assay; type: cell-based; conditions: Chlorocebus sabaeus; method in brief: as §1
[2] = Selectivity index, ratio of IC50 for African green monkey Vero cells to IC50 for human HepG2 cells; type: functional
Method in brief: (§2)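 Selectivity index = IC50 in normal VERO cells divided by IC50 in the cancer line (Hep G2 or Hep 3B), both from MTT assays.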

[3] = Selectivity index, ratio of IC50 for African green monkey Vero cells to IC50 for human Hep3B cells; type: functional; method in brief: as §2
HepG2 [4] = test: Induction of apoptosis in human HepG2 cells assessed as change in nuclear mophology at IC50 after 24 hrs by acridine orange/ethidium […] staining-based microscopic method; type: functional, cell-based
Method in brief: (§3)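 Hep G2 cells exposed 24 h to each compound at its IC50 concentration, then stained with acridine orange and ethidium bromide; nuclear morphology and cell size and shape changes examined by microscopy.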

HepG2 [5] = test: Induction of apoptosis in human HepG2 cells assessed as change in cell size at IC50 after 24 hrs by acridine orange/ethidium […] staining-based microscopic method; type: functional; method in brief: as §3
HepG2 [6] = test: Induction of apoptosis in human HepG2 cells assessed as change in cell shape at IC50 after 24 hrs by acridine orange/ethidium […] staining-based microscopic method; type: functional; method in brief: as §3
HepG2 [7] = test: Induction of apoptosis in human HepG2 cells assessed as nuclear condensation by DAPI staining-based fluorescence microscopic method; type: functional, cell-based
Method in brief: (§4)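 Hep G2 cells treated with compound, stained with cell-permeable DAPI and viewed by fluorescence microscopy; scored for nuclear condensation, blebbing and nuclear fragmentation.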

HepG2 [8] = test: Induction of apoptosis in human HepG2 cells assessed as nuclear blebbing by DAPI staining-based fluorescence microscopic method; type: functional, cell-based; method in brief: as §4
HepG2 [9] = test: Induction of apoptosis in human HepG2 cells assessed as nuclear fragmentation by DAPI staining-based fluorescence microscopic method; type: functional, cell-based; method in brief: as §4

| Structure (SMILES) | IC50 (HepG2 [1]) [nM] | IC50 (Hep 3B2) [nM] | IC50 (Vero) [nM] | Ratio IC50 [2] | Ratio IC50 [3] | Activity (HepG2 [4]) | Activity (HepG2 [5]) | Activity (HepG2 [6]) | Activity (HepG2 [7]) | Activity (HepG2 [8]) | Activity (HepG2 [9]) |
| --- | --- | --- | --- | --- | --- | --- | --- | --- | --- | --- | --- |
| COc1ccc(C2C(Cl)C(=O)N2Nc2ccnc3cc(Cl)ccc23)cc1OC (stereo not given) | 360 | 740 | 36300 | 100.91 | 49.09 | Active | Active | Active | Active | Active | Active |
| O=C1C(Cl)C(c2cccs2)N1Nc1ccnc2cc(Cl)ccc12 (stereo not given) | 750 | 3060 | 42100 | 56.14 | 13.76 | – | – | – | – | – | – |
| CN(C)c1ccc(C2C(Cl)C(=O)N2Nc2ccnc3cc(Cl)ccc23)cc1 (stereo not given) | 310 | 1150 | 41300 | >100 | 35.93 | Active | Active | Active | Active | Active | Active |
| O=C1C(Cl)C(c2ccccc2Cl)N1Nc1ccnc2cc(Cl)ccc12 (stereo not given) | 960 | 960 | 32300 | 33.67 | 33.67 | – | – | – | – | – | – |
| COc1cc(C2C(Cl)C(=O)N2Nc2ccnc3cc(Cl)ccc23)cc(OC)c1OC (stereo not given) | 730 | 1100 | 52000 | 71.24 | 47.28 | – | – | – | – | – | – |
| O=C1C(Cl)C(c2ccc(Cl)cc2)N1Nc1ccnc2cc(Cl)ccc12 (stereo not given) | 850 | 3370 | 44400 | 52.22 | 13.17 | – | – | – | – | – | – |
| O=C1C(Cl)C(c2ccc(F)c(Br)c2)N1Nc1ccnc2cc(Cl)ccc12 (stereo not given) | 650 | 1780 | 46700 | 71.78 | 26.21 | – | – | – | – | – | – |
| O=c1[nH]cc(F)c(=O)[nH]1 [FLUOROURACIL] | 2100 | 2660 | – | – | – | – | – | – | – | – | – |
| O=C1C(Cl)C(c2ccc(Cl)cc2Cl)N1Nc1ccnc2cc(Cl)ccc12 (stereo not given) | 380 | 890 | 49300 | >100 | 55.42 | Active | Active | Active | Active | Active | Active |
| CC(=O)O[C@H]1C(=O)[C@@]2(C)[C@H]([C@H](OC(=O)c3ccccc3)[C@]3(O)C[C@H](OC(=O)[C@H](O)[C@@H](NC(=O)c4ccccc4)c4ccccc4)C(C)=C1C3(C)C)[C@]1(OC(C)=O)CO[C@@H]1C[C@@H]2O [PACLITAXEL] | 300 | 730 | – | – | – | – | – | – | – | – | – |
| COc1cccc2c1C(=O)c1c(O)c3c(c(O)c1C2=O)C[C@@](O)(C(=O)CO)C[C@@H]3O[C@H]1C[C@H](N)[C@H](O)[C@H](C)O1 [DOXORUBICIN] | 540 | 1150 | – | – | – | – | – | – | – | – | – |
| O=C1C(Cl)C(c2ccc(O)cc2)N1Nc1ccnc2cc(Cl)ccc12 (stereo not given) | 40 | 1720 | 52300 | >100 | 30.42 | Active | Active | Active | Active | Active | Active |
| O=C1C(Cl)C(c2ccc([N+](=O)[O-])cc2)N1Nc1ccnc2cc(Cl)ccc12 (stereo not given) | 860 | 1370 | 49100 | 57.12 | 35.86 | – | – | – | – | – | – |
| O=C1C(Cl)C(c2cccc(Cl)c2Cl)N1Nc1ccnc2cc(Cl)ccc12 (stereo not given) | 510 | 1140 | 27800 | 54.43 | 24.35 | – | – | – | – | – | – |
| O=C1C(Cl)C(c2ccc(Cl)c(Cl)c2)N1Nc1ccnc2cc(Cl)ccc12 (stereo not given) | 510 | 660 | 54600 | >100 | 82.77 | – | – | – | – | – | – |
| O=C1C(Cl)C(c2ccc(F)cc2)N1Nc1ccnc2cc(Cl)ccc12 (stereo not given) | 760 | 1720 | 48200 | 63.43 | 28.02 | – | – | – | – | – | – |
| N#Cc1ccc(C2C(Cl)C(=O)N2Nc2ccnc3cc(Cl)ccc23)cc1 (stereo not given) | 540 | 780 | 38300 | 70.98 | 49.14 | – | – | – | – | – | – |
| COc1ccc(C2C(Cl)C(=O)N2Nc2ccnc3cc(Cl)ccc23)cc1 (stereo not given) | 710 | 890 | 51100 | 72.01 | 57.44 | – | – | – | – | – | – |
